Hits are enriched below; roughly 3.1% of the tested compounds scored in any of these assays.
Insulin prom inh = inhibitors of insulin promoter-driven GFP, primary screen, imaging, TRM-6 cells (human fetal islet line), eGFP reporter, cell count; reporter expression induced with tamoxifen; inhibition, % at 2 µM; 130,000 compounds, 0.9% hits; AID 1273, 2008;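 active = inhibition above the mean plus 3 SD, with well images judged a real hit on visual review, cut at about 60% in these data, passing the limit was not always enough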
Yeast life ext = compounds extending yeast replicative lifespan, primary screen, S. cerevisiae, OD615; S. cerevisiae growth with nicotinamide; deaD strain in restrictive glucose medium; inhibition of the nicotinamide effect, % at 10 µM; 130,000 compounds, 0.68% hits; AID 775, 2007;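 active = inhibition above a set limit, placed 3 SD over the median of all compounds, cut at about 26% in these data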;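 note: 0% = nicotinamide-treated wells and 100% = cells grown without nicotinamide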
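Buffer or medium: CSMM-D glucose medium, restrictive; test system: modified budding yeast, DeaD strain; compound: single dose 10 µM compound, 0.25% DMSO; schedule: culture preincubation 4 h, compound exposure 48 h, both 30 °C; detection: optical density (absorbance) at 615 nm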
RAM inhibit = inhibitors of the yeast RAM network, primary screen, dse1pr::URA3 reporter, 5-FOA selection; AID 868, 2007; S. cerevisiae dse1pr::URA3 reporter, 5-FOA growth OD615, 2 d; analog-sensitive cbk1-as2 kinase mutant strain; inhibition, % at 50 µM; 190,000 compounds, 1.8% hits;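 active = inhibition above a set limit, 3 SD over mean compound inhibition, cut at about 8.4% in these data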;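 note: 0% = DMSO-only wells with no growth and 100% = 10 µM 1-NA-PP1 full growth; inhibition rescues growth on 5-FOA so higher OD means more RAM inhibition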
BB579 growth dn = growth inhibitors of yeast BB579 in restrictive medium, primary screen, yeast lifespan-shortening project, S. cerevisiae; OD615, 48 h; inhibition, % at 10 µM; 140,000 compounds, 0.51% hits; AID 804, 2007;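 active = inhibition above a set limit, 3 SD over the mean compound inhibition, cut at about 44% in these data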
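Assay system – yeast BB579 (DeaD) · Dosing – single compound dose of 10 µM, 0.25% DMSO final · Detection – OD615 turbidity measurement · Buffer or medium – CSMM-D restrictive synthetic medium containing dextrose (glucose) · Benchmarks – positive control amphotericin B 10 µg/mL · Incubation – 48 h exposure, 30 °C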
Ins promoter up = insulin promoter activators in MIN6 cells, imaging, high-content screening, mouse beta cells; MIN6 insulin promoter-GFP reporter; stronger effect = higher value; z-score at 5 µM; 190,000 compounds, 0.3% hits;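 active = z-score above 3 at 5 µM with at least 500 cells counted in the well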
* marks the source's active call; other numbers are inactive results; . = not tested or not shown.

SMILES	Insulin prom inh	Yeast life ext	RAM inhibit	BB579 growth dn	Ins promoter up
O=C(/C=C/c1cn(CC(O)CN2CCCCC2)c2ccccc12)c1cccs1 (configuration not stated)	.	0	1	-28	4.6*
CCOC(=O)c1sc(NC(=O)c2cccc(S(=O)(=O)N3CCN(C)CC3)c2)cc1C	.	-10	0	26	-0.63
CC(C)C(=O)N(c1ccc2oc(=O)sc2c1)S(=O)(=O)c1ccccc1	-25	0	11*	-42	.
O=C(Nc1cccc(N=Cc2cc(Br)cc(Br)c2O)c1)c1ccco1	.	-10	-1	100*	.
O=C(COC(=O)c1cc(C(F)(F)F)cc(C(F)(F)F)c1)NCc1ccc(Cl)cc1	-9	10	2	-37	0.67
COc1ccc(/C=C/C=C2\NC(=S)NC2=O)cc1	.	.	10*	.	-0.56
CCc1[nH]nc2c1C(c1ccsc1)C(C#N)=C(N)O2 (configuration not stated)	62	.	3	-19	.
CS(=O)(=O)N(Cc1ccc(Cl)cc1)c1ccc(C(=O)NCCC2=CCCCC2)cc1	-65	-11	9.8*	-28	0.14
Cc1ccc(Oc2ncccc2C(=O)NCC(=O)O)cc1	.	.	.	.	-0.51
COc1ccc(-c2nnc(SCC(=O)Nc3ccc(C)cc3)n2C)cc1	-44	-7	2	-37	0.1
CSc1nc(Cl)c(Cc2ccc(OC(C)C)cc2)c(N(C)C)n1	.	8	8.9*	-11	-0.18
COc1ccc(C2c3c(-c4ccccc4O)n[nH]c3C(=O)N2CCc2ccc(OC)c(OC)c2)cc1 (configuration not stated)	.	-3	11*	-57	-1.1
COCCNC(=S)N1CCc2cc(OC)c(OC)cc2C1COc1ccc(F)cc1 (configuration not stated)	55	.	8.8*	.	-0.46
Cc1cccc(COCC(Cc2ccccc2)N2CCN(C(=O)c3cc(Cl)cc(Cl)c3)CCC2=O)c1 (configuration not stated)	-30	12	11*	-46	-0.34
Cn1cnnc1Sc1ccc(C(=O)NCCC23CC4CC(CC(C4)C2)C3)cc1[N+](=O)[O-]	.	5	2	-7	0.45
O=C(Nc1ccccc1N1CCCCC1)c1ccc(-c2cccc(Cl)c2)o1	6	0	9.5*	-24	-0.21
C=C(C)C1CC=C(C)/C(=N/NC(=O)COc2ccc(C)cc2)C1 (configuration not stated)	3	.	3	-33	.
CCN(CC)S(=O)(=O)c1cc(NC(=O)[C@@H](NC(N)=O)C(C)C)ccc1C	.	.	0	.	0.12
CN(C)S(=O)(=O)c1ccc(Cl)c(NC(=O)CSc2nc3c(cc2C#N)C(=O)CC(C)(C)C3)c1	6	0	9.1*	-26	0.21
CC1CCCCN1C(=O)/C=C/c1ccccc1[N+](=O)[O-] (configuration not stated)	.	.	-1	.	.
Cc1ccc2c(c1)C1C=CCC1C(C(=O)O)N2 (configuration not stated)	-164	8	8.7*	-26	0.48
Cc1cc(C)nc(SCc2cc(=O)c(OC(=O)c3ccc(Br)o3)co2)n1	37	49*	-1	-42	-0.69
CCC(C(=O)NNC(=O)c1cnccn1)c1ccccc1 (configuration not stated)	.	2	-1	1	.
CCOC(=O)c1c(NC(=O)c2cccs2)sc(CC)c1-c1cccs1	35	-11	10*	-55	.
NC(=O)COC(=O)c1cc(=O)[nH]c2ccccc12	.	.	.	.	0.16
SMILES	Insulin prom inh	Yeast life ext	RAM inhibit	BB579 growth dn	Ins promoter up
CCN(C(=O)CSc1ncnc2sc(C)c(C)c12)C1CCS(=O)(=O)C1 (configuration not stated)	0	.	1	.	1.4
CC(C)CN(Cc1cc(=O)oc2cc3c(cc12)CCCC3)CC(C)C	.	.	.	.	-0.1
COc1ccccc1NC(=O)Cc1noc(CSc2cccc[n+]2[O-])n1	-2	-15	2	95*	-0.45
CCOC(=O)CN1N=C(/C=C/c2ccc(C)cc2)CCC1=O	-10	-27	1	-35	-0.56
C=CCc1cccc(/C=C/c2cc(=O)c3ccccc3[nH]2)c1O	9	2	3	-22	-0.61
CCC(=O)OCCNc1cc(Sc2nc3ccccc3s2)c2nonc2c1[N+](=O)[O-]	-4	32*	3	-30	-1.2
CN(C)c1ccc(-c2nnc(SCC3CCCO3)n2C)cc1 (configuration not stated)	.	.	1	.	0.39
CC(C)NC(=O)CC(c1ccccc1)c1cc(Br)ccc1O (configuration not stated)	-31	-12	-1	-3	0.19
CCOc1ccccc1/C=N/Nc1ccccc1[N+](=O)[O-]	42	3	9.8*	-15	0.39
Nc1nnc(-c2cc3c(ccc4ccccc43)oc2=O)s1	.	.	4	.	8.8*
CN(CCc1ccccn1)C(=O)Nc1cccc(Cl)c1	.	.	.	.	0.52
COc1cc(S(=O)(=O)Nc2cccc(C)c2)ccc1N=Cc1c(C)[nH]n(-c2ccccc2)c1=O	-30	-5	8.5*	-33	0.66
Cc1ccc(C(NC(=O)C(C)C)c2cc([N+](=O)[O-])c3cccnc3c2O)cc1 (configuration not stated)	-127	-3	2	86*	.
CN(Cc1ccc2nonc2c1)Cc1nc(CC2CC2)no1	.	.	0	.	0.54
COc1cc2cnc(Cl)nc2cc1OC	-13	-2	2	-13	-0.32
CN(C)C(/C=C/Nc1ccc([N+](=O)[O-])cc1)=C(C#N)C#N	9	.	2	.	1.7
COc1ccc(CNC(=O)CSc2nnc(-c3ccc(NC(C)=O)cc3)n2C)cc1	-269	-27	1	48*	0.43
COc1ccc(C(=O)NC(=S)NNC(=O)c2cnccn2)cc1	33	2	6	81*	-0.21
CCOC(=O)NN1C(=O)c2ccccc2NC12CCCC2	0	.	-1	.	.
Cn1c(=O)c2cn3ncccc3c2n(C)c1=O	32	-8	0	15	0.14
COc1ccc(S(=O)(=O)N2CCCCC2)cc1C(C)C	18	5	10*	-24	.
Cc1ccc(OCC(=O)Nc2cccc(S(=O)(=O)N3CCOCC3)c2)c([N+](=O)[O-])n1	17	.	3	.	.
COc1ccc(C2C3=C(CCCC3=O)Nc3nc(SCc4ccccc4)nn32)cc1OC (configuration not stated)	-31	-4	8	-33	0.28
CC(C)(C)NC(=O)CN(Cc1ccc(F)cc1)C(=O)Cn1nnc(-c2ccc(F)cc2)n1	.	.	2	.	-0.12
Cc1nn(-c2ccccc2)c(C)c1/C=N/Nc1nc2ccccc2[nH]1	84*	-2	0	1	0.1
O=C(c1ccc(C(=O)N2CCCc3ccccc32)s1)N1CCCc2ccccc21	-53	-17	0	84*	-0.18
O=C(Nc1ccccc1C(=O)N1CCCC1)c1ccccc1	-54	.	1	-31	0.15
CC/C(C)=N/N1C(=O)c2ccccc2NC1(C)CC (configuration not stated)	33	.	0	.	0.63
CCOC(=O)COc1ccc2ccccc2c1/C=C/[N+](=O)[O-]	21	39*	4	-9	0.45
Cc1c(Nc2cc(Cl)c3nonc3c2[N+](=O)[O-])c(=O)n(-c2ccccc2)n1C	100*	.	2	.	0.23

Compound activity (PubChem BioAssay)
